Assay results gathered from unrelated publications.
Lines come from different studies, so protocols differ.
Target: Casein kinase I isoform alpha (CSNK1A1, Homo sapiens, UniProt P48729)

Structure (SMILES) | observed | mode | method | cell line | concentration | quantity | result
CNc1cccc2cc(C(=O)Nc3ccc(C(=O)O)cc3)c(=O)[nH]c12 | enzyme activity | inhibitor | – | – | 10 µM | inhibition | 3.5%
COc1cc(-c2cn(C3CCc4c(F)cccc4N(CC(F)(F)F)C3=O)nn2)ccc1-n1cnc(C)c1 (stereo not shown) | cell-free assay | – | competition with immobilised ligand | – | 1 µM | remaining binding | 100%
Cc1ccc(C(=O)Nc2ccc(CN3CCN(C)CC3)c(C(F)(F)F)c2)cc1C#Cc1cnc2cccnn12 | enzyme activity | inhibitor | – | – | 23.5 nM | remaining activity | 86%
Nc1c(C(=O)NCc2ccc(C(=O)NCCCC3CCCCC3)cc2)cnn1-c1ccccc1 | cell-free assay | – | competition with immobilised ligand | – | 0.1 µM | remaining binding | 100%
O=C1Nc2ccc(Cl)cc2C1=Cc1cc(Cl)c(O)c(Cl)c1 | cell-free assay | – | – | – | 0.5 µM | remaining signal | 92.6%
CN(CCCC(F)(F)F)c1nccc(-c2cnn3ncccc23)n1 | binding | – | – | – | 1 µM | remaining binding | 86%
Cc1c(NC(=O)c2cc(C(N)=O)nc3cc(F)ccc23)c(C(F)(F)F)nn1Cc1ccc(C#N)cc1 | cell-free assay | – | competition with immobilised ligand | – | 1 µM | remaining binding | 72%
CN(C)C1CCN(CC#Cc2nn(C3CCCC3)c3nc(NCc4ccccc4)ncc23)C1 (stereo not shown) | enzyme activity | inhibitor | FRET | – | 0.1 µM | inhibition | 2%
COc1cc2c(Nc3ccc(Br)cc3F)ncnc2cc1OCC1CCN(C)CC1 | cell-free assay | – | – | – | 0.5 µM | remaining signal | 102%
CN(C)C(=O)Cn1cc(-c2nc([C@@](C)(c3ccc(-c4cnc(N)nc4)cc3)C3CC3)no2)cn1 | cell-free assay | – | competition with immobilised ligand | – | 1 µM | remaining binding | 100%
CCCCNc1ncc2c(-c3ccc(F)cc3)nn(C[C@H]3CC[C@H](N)CC3)c2n1 | target engagement in cells | inhibitor | chemoproteomics | – | 20 mM | inhibition | 79.3%
COc1cc(OC)c(C=C2C(O)=Nc3ccccc32)c(OC)c1 | cell-free assay | inhibitor | – | – | 0.5 µM | remaining signal | 59.6%
CCN1CCN(Cc2ccc(NC(=O)c3ccc(C)c(/C=C/c4cnc5[nH]ccc5c4OC)c3)cc2C(F)(F)F)CC1 | target engagement in cells | inhibitor | chemoproteomics | A-375 | 0.5 µM | inhibition | -75.1%
CCc1ccccc1C(=O)Nc1n[nH]c2c(C)c(F)c(C3C(C#N)=C(C)N(C)C(C)=C3C#N)cc12 | cell-free assay | – | competition with immobilised ligand | – | 1 µM | remaining binding | 96%
CC(C)(C)c1nc(-c2cccc(NS(=O)(=O)c3c(F)cccc3F)c2F)c(-c2ccnc(N)n2)s1 | enzyme activity | inhibitor | radiometric | – | 1 µM | remaining activity | 94%
COc1cc2ncnc(Nc3ccc(Oc4ccccc4)cc3C)c2cc1OC | enzyme activity | inhibitor | – | – | 1 µM | inhibition | 3%
O=C(Nc1cnn(-c2csc(C(=O)NC3COC3)c2)c1)Nc1c(F)cccc1Cl | enzyme activity | inhibitor | – | – | 5 µM | remaining activity | 76.6%
O=C1NC(=O)c2cc(Nc3ccc(F)cc3)c(Nc3ccc(F)cc3)cc21 | cell-free assay | inhibitor | – | – | 0.5 µM | remaining signal | 88%
O=C(O)[C@@H]1[C@@H](Cn2nnc3ccccc3c2=O)CC[C@H]1C(=O)c1ccc(OCCC2CCOCC2)cc1 | cell-free assay | – | competition with immobilised ligand | – | 1 µM | remaining binding | 97%
Cc1ccc(NC(=O)c2ccc(CN3CCN(C)CC3)cc2)cc1Nc1nccc(-c2cccnc2)n1 | enzyme activity | inhibitor | – | – | 0.5 µM | activity vs control | 102%
CCC(=O)N[C@@H]1CC[C@H](C(=O)N(C)c2ccc(-c3nc4ccccc4o3)cc2)C1 | cell-free assay | – | competition with immobilised ligand | – | 1 µM | remaining binding | 100%
CCN1CCN(Cc2ccc(NC(=O)c3ccc(C)c(Oc4ccnc5[nH]ccc45)c3)cc2C(F)(F)F)CC1 | target engagement in cells | inhibitor | chemoproteomics | A-375 | 5 µM | inhibition | -60.9%
CC(C)(O)[C@H]1CC[C@H](Nc2ccc3ncc(-c4cccc(C(F)(F)F)c4)n3n2)CC1 | enzyme activity | inhibitor | – | – | 1 µM | remaining activity | 91.4%
CC(=O)N1CCC(c2ccc(C(=O)NC3=NCCN3)cc2C(F)(F)F)CC1 | cell-free assay | – | competition with immobilised ligand | – | 1 µM | remaining binding | 76%
Nc1ncnc2occ(-c3ccc(NC(=O)Nc4cc(C(F)(F)F)ccc4F)cc3)c12 | enzyme activity | inhibitor | – | – | 20 µM | remaining activity | 3.7%
